ChEMBL document CHEMBL4014315 (J Med Chem, 2017)
Calls of active or inactive are those of the source. The calls are words filed in the database; no cut-off is given here.

What was measured:
[1] = molecular target: T1, ABCG2 (Homo sapiens, UniProt Q9UNQ0); assay: Activation of ABCG2 (unknown origin) ATPase activity expressed in baculovirus infected high five cell membranes assessed as protein Vmax by ascorbic acid/ammonia molybdate reaction-based colorimetric analysis relative to basal control; details: read-out: Vmax
T1 sequence (Q9UNQ0 whole entry): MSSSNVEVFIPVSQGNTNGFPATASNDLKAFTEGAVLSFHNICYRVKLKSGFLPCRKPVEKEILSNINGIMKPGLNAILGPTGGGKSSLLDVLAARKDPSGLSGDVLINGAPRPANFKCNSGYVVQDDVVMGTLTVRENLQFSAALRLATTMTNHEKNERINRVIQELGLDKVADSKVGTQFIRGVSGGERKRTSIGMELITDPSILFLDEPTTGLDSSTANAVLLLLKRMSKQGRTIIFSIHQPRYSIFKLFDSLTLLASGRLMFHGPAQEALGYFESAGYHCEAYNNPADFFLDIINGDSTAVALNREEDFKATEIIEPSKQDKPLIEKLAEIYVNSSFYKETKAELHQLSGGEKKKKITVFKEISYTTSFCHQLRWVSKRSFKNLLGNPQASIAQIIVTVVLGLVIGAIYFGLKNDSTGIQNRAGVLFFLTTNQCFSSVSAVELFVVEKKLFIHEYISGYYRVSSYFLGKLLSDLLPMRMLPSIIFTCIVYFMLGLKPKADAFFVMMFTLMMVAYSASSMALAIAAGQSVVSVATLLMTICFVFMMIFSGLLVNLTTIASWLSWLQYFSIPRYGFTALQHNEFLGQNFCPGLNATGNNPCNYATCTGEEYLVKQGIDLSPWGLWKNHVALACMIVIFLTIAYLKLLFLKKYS
How it was run: (§1)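 Colorimetric ATPase assay of ABCG2 membranes; activity expressed relative to control. Where data were biphasic, a combined increasing plus decreasing logistic equation with the Hill coefficient fixed at one was fitted, giving an activating and an inactivating K.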

[2] = test system: MDCK-II; assay: Cytotoxicity against ABCG2 over-expressing MDCK2 cells assessed as effect on cell proliferation at low concentration after 72 hrs in absence of DMSO and presence of 1% methanol by MTT assay; assay type: ADME, cell-based, Canis lupus familiaris; details: dog
How it was run: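 Modified MTT viability assay in ABCG2-overexpressing MDCK II cells, run without DMSO and with a constant 1% methanol.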

[3] = molecular target: T2, Broad substrate specificity ATP-binding cassette transporter ABCG2 (Homo sapiens, UniProt Q9UNQ0); assay: Inhibition of recombinant human GFP-fused ABCG2 expressed in MDCK2 cells assessed as reduction in Hoechst 33342 efflux preincubated for 30 mins followed by Hoechst 33342 addition measured immediately at 60 sec time interval for 120 mins by fluorescence assay; assay type: cell-based
T2 sequence (Q9UNQ0 whole entry): T1 sequence (Q9UNQ0 whole entry)
How it was run: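 Hoechst 33342 accumulation assay: the dye is an ABCG2 substrate whose fluorescence rises when bound to DNA or embedded in membrane. Intracellular accumulation serves as the read-out of transporter inhibition.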

[4] = test system: MDCK-II; assay: Potentiation of SN-38 induced cytotoxicity against MDCK2 cells at 0.01 to 5 uM after 72 hrs by MTT assay; assay type: functional, cell-based; details: Canis lupus familiaris
How it was run: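 Parental MDCK II cells were given SN-38 dilutions combined with different modulator concentrations, with viability read by MTT.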

[5] = molecular target: T2, Broad substrate specificity ATP-binding cassette transporter ABCG2; assay: Activation of ABCG2 (unknown origin) ATPase activity expressed in baculovirus infected high five cell membranes by ascorbic acid/ammonia molybdate reaction-based colorimetric analysis; details: read-out: EC50; how it was run: as §1
[6] = molecular target: T2, Broad substrate specificity ATP-binding cassette transporter ABCG2; assay: Ratio of IC50 for inhibition of human GFP-fused ABCG2 expressed in MDCK2 cells to EC50 for inhibition of human GFP-fused ABCG2 expressed in MDCK2 cells assessed as potentiation of SN-38 induced cytotoxicity by measuring cell viability; assay type: cell-based
[7] = molecular target: T2, Broad substrate specificity ATP-binding cassette transporter ABCG2; assay: Inhibition of human GFP-fused ABCG2 expressed in MDCK2 cells assessed as potentiation of SN-38 induced cytotoxicity by measuring cell viability at 1 uM after 72 hrs by MTT assay; assay type: cell-based
How it was run: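 Reversal MTT assay in ABCG2-overexpressing MDCK II cells: SN-38 dilutions were combined with different modulator concentrations. Parental MDCK II cells defined total inhibition, and overexpressing cells without modulator defined no inhibition. GI50 values were plotted against log modulator concentration to derive IC50.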

[8] = molecular target: T2, Broad substrate specificity ATP-binding cassette transporter ABCG2; assay: Non-competitive inhibition of recombinant human GFP-fused ABCG2 expressed in MDCK2 cells up to 100 nM preincubated for 30 mins followed by varying levels of Hoechst 33342 addition measured immediately at 60 sec time interval for 120 mins by Lineweaver-Burk plot analysis; assay type: cell-based; details: 2 h
How it was run: (§2)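 Kinetics were run with Hoechst 33342 as the fluorescent ABCG2 substrate at varying levels, combined with several modulator concentrations. Data were analysed by double-reciprocal Lineweaver-Burk, half-reciprocal Hanes-Woolf and Cornish-Bowden direct linear plots. Changes in Vmax and KM with modulator concentration defined the mode: competitive, non-competitive or mixed type.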

[9] = molecular target: T2, Broad substrate specificity ATP-binding cassette transporter ABCG2; assay: Non-competitive inhibition of recombinant human GFP-fused ABCG2 expressed in MDCK2 cells up to 100 nM preincubated for 30 mins followed by varying levels of Hoechst 33342 addition measured immediately at 60 sec time interval for 120 mins by Cornish-Bowden plot analysis; assay type: cell-based; details: 2 h; how it was run: as §2
[10] = molecular target: T2, Broad substrate specificity ATP-binding cassette transporter ABCG2; assay: Non-competitive inhibition of recombinant human GFP-fused ABCG2 expressed in MDCK2 cells up to 100 nM preincubated for 30 mins followed by varying levels of Hoechst 33342 addition measured immediately at 60 sec time interval for 120 mins by Hanes-Woolf plot analysis; assay type: cell-based; details: 2 h; how it was run: as §2
[11] = Cytotoxicity against MDCK2 cells assessed as cell growth inhibition after 72 hrs by MTT assay; assay type: cell-based, Canis lupus familiaris, MDCK-II; details: dog
[12] = molecular target: T1, ABCG2; assay: Inhibition of recombinant human GFP-fused ABCG2 expressed in MDCK2 cells assessed as reduction in Hoechst 33342 efflux at […] preincubated for 30 mins followed by Hoechst 33342 addition measured immediately at 60 sec time interval for 120 mins by fluorescence assay relative to Ko143; assay type: cell-based; details: MDCK2 cells expressing recombinant GFP-fused human ABCG2, probe Hoechst 33342, read-out: Imax
[13] = Cytotoxicity against ABCG2 over-expressing MDCK2 cells assessed as cell growth inhibition after 72 hrs by MTT assay; assay type: ADME, cell-based, Canis lupus familiaris, MDCK-II; details: dog
[14] = Therapeutic index, ratio of GI50 for ABCG2 over-expressing MDCK2 cells to IC50 for recombinant human GFP-fused ABCG2 expressed in MDCK2 cells; assay type: cell-based
[15] = molecular target: T2, Broad substrate specificity ATP-binding cassette transporter ABCG2; assay: Inhibition of ABCG2 (unknown origin) ATPase activity expressed in baculovirus infected high five cell membranes by ascorbic acid/ammonia molybdate reaction-based colorimetric analysis; how it was run: as §1
[16] = molecular target: ABCC1 (Homo sapiens, UniProt P33527); assay: Inhibition of ABCC1 in human H69AR cells assessed as reduction in calcein AM levels at 10 uM preincubated for 30 mins followed by calcein AM addition measured immediately at 60 sec time interval for 60 mins by fluorescence assay relative to Cyclosporine A; assay type: cell-based; details: probe calcein AM
How it was run: (§3)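 Calcein AM assay in A2780adr cells (ABCB1 overexpressing) and H69AR cells (ABCC1 overexpressing). Compounds were screened at 10 µM, with inhibition relative to cyclosporine A as the total-inhibition control.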

[17] = molecular target: T2, Broad substrate specificity ATP-binding cassette transporter ABCG2; assay: Competitive inhibition of recombinant human GFP-fused ABCG2 expressed in MDCK2 cells up to 5620 nM preincubated for 30 mins followed by varying levels of Hoechst 33342 addition measured immediately at 60 sec time interval for 120 mins by Hanes-Woolf plot analysis; assay type: cell-based; details: 2 h; how it was run: as §2
[18] = molecular target: ATP-dependent translocase ABCB1 (Homo sapiens, UniProt P08183); assay: Inhibition of ABCB1 in human A2780adr cells assessed as reduction in calcein AM levels preincubated for 30 mins followed by calcein AM addition measured immediately at 60 sec time interval for 60 mins by fluorescence assay; assay type: cell-based; how it was run: as §3
[19] = molecular target: ABCB1 (Homo sapiens, UniProt P08183); assay: Inhibition of ABCB1 in human A2780adr cells assessed as reduction in calcein AM levels at 10 uM preincubated for 30 mins followed by calcein AM addition measured immediately at 60 sec time interval for 60 mins by fluorescence assay relative to Cyclosporine A; assay type: cell-based; details: probe calcein AM; how it was run: as §3
[20] = molecular target: T2, Broad substrate specificity ATP-binding cassette transporter ABCG2; assay: Competitive inhibition of recombinant human GFP-fused ABCG2 expressed in MDCK2 cells up to 1000 nM preincubated for 30 mins followed by varying levels of Hoechst 33342 addition measured immediately at 60 sec time interval for 120 mins by Cornish-Bowden plot analysis; assay type: cell-based; details: 2 h; how it was run: as §2
[21] = molecular target: T2, Broad substrate specificity ATP-binding cassette transporter ABCG2; assay: Competitive inhibition of recombinant human GFP-fused ABCG2 expressed in MDCK2 cells up to 5620 nM preincubated for 30 mins followed by varying levels of Hoechst 33342 addition measured immediately at 60 sec time interval for 120 mins by Lineweaver-Burk plot analysis; assay type: cell-based; details: 2 h; how it was run: as §2
[22] = molecular target: T2, Broad substrate specificity ATP-binding cassette transporter ABCG2; assay: Mixed type inhibition of recombinant human GFP-fused ABCG2 expressed in MDCK2 cells preincubated for 30 mins followed by varying levels of Hoechst 33342 addition measured immediately at 60 sec time interval for 120 mins by Cornish-Bowden plot analysis; assay type: cell-based; details: 2 h; how it was run: as §2
[23] = molecular target: T1, ABCG2; assay: Activation of ABCG2 (unknown origin) ATPase activity expressed in baculovirus infected high five cell membranes assessed as protein Vmax at 0.5 uM by ascorbic acid/ammonia molybdate reaction-based colorimetric analysis relative to basal control; details: read-out: Vmax; how it was run: as §1
[24] = molecular target: T1, ABCG2; assay: Activation of ABCG2 (unknown origin) ATPase activity expressed in baculovirus infected high five cell membranes assessed as protein Vmax at 35 uM by ascorbic acid/ammonia molybdate reaction-based colorimetric analysis relative to basal control; details: read-out: Vmax; how it was run: as §1

Sequence of ABCC1 (P33527 whole entry): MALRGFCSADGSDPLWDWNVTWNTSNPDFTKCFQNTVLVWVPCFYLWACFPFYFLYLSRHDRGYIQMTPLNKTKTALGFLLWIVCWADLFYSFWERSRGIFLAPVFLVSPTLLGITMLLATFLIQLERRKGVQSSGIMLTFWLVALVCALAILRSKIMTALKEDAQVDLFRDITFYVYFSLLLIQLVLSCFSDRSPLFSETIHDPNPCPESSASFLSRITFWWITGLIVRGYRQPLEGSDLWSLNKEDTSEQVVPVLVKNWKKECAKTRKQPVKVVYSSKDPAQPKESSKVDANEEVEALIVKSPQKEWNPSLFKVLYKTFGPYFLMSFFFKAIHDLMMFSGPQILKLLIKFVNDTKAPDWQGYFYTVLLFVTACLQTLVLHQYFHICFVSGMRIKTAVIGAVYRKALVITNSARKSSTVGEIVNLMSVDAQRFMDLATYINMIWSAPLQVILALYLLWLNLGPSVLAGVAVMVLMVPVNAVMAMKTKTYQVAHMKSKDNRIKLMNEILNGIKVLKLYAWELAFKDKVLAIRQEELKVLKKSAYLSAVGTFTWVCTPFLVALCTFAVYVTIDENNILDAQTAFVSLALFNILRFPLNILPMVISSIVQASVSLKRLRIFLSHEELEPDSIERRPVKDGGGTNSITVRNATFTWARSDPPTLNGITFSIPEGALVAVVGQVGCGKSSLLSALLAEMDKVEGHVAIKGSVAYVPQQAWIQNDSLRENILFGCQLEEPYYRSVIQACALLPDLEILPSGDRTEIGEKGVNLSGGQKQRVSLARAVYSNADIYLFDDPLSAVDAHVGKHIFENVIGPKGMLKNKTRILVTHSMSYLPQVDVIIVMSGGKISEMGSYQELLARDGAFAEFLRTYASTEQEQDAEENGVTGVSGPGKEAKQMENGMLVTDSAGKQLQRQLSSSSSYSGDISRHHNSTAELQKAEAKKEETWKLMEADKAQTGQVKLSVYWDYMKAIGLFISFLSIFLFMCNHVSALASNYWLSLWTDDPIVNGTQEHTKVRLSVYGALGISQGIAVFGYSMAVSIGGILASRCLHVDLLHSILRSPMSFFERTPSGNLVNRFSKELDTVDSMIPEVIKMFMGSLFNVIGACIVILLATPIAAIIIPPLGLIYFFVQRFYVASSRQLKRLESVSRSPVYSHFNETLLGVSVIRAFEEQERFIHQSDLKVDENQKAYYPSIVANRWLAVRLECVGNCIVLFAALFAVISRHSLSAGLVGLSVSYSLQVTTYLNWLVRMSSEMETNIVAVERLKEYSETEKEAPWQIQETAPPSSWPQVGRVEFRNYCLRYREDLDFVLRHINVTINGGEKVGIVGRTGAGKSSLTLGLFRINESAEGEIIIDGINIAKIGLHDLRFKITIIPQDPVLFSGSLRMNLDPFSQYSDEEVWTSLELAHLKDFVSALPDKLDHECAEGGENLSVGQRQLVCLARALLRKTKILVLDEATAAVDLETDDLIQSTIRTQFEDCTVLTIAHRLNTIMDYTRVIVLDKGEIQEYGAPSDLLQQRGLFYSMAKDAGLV
Sequence of ABCB1 (P08183 whole entry, the tested form may be a part): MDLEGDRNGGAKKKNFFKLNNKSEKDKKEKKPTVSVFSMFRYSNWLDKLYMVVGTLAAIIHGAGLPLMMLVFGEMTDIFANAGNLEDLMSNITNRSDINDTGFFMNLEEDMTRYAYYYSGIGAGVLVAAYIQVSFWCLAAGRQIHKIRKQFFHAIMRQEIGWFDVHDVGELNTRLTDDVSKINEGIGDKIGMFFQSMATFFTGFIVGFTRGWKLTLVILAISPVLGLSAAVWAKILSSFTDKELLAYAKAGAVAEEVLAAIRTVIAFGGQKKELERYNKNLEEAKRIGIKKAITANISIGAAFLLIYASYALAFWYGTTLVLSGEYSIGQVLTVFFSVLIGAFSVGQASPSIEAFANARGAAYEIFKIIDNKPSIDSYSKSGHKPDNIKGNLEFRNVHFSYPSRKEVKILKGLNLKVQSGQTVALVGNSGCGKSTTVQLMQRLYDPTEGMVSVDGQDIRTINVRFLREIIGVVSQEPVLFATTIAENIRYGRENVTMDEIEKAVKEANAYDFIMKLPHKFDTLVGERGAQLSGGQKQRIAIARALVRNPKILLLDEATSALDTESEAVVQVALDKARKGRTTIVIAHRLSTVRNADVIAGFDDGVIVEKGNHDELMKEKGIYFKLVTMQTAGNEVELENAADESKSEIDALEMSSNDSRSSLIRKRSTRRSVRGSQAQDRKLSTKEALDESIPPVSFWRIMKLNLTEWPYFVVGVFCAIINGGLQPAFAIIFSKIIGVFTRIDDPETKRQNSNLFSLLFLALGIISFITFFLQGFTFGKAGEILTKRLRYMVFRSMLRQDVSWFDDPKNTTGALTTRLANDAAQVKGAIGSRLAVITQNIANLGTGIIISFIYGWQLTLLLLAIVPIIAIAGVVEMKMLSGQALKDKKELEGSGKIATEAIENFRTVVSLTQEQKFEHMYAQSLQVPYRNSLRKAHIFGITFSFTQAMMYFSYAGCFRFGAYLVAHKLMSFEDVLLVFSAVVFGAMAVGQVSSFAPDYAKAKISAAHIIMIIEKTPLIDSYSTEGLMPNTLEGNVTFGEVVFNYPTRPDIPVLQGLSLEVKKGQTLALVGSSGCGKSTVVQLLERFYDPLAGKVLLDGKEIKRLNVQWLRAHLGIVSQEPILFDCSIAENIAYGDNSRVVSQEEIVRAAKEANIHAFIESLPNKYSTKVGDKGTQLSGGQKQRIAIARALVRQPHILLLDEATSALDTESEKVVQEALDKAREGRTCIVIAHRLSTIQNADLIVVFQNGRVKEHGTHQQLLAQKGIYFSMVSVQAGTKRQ
Sequence of ATP-dependent translocase ABCB1 (P08183 whole entry): as the sequence (P08183 whole entry, the tested form may be a part) above

Row | Structure (SMILES) | Emax [1] [%] | Activity [2] | IC50 [3] [µM] | Activity [4] | EC50 [5] [µM] | inhibition (INH) [7] | GI50 at 72 h [11] [µM] | Emax at 2 h [12] [%] | GI50 at 72 h [13] [µM] | TI [14] | other results
1 | O=[N+]([O-])c1ccc(Nc2nc(-c3cccnc3)nc3ccccc23)cc1 | 164 | Non-Toxic | 0.0641 | inactive | 0.009 | Active | 74.1 | 80 to 110 | 73.3 | – | Ratio IC50/EC50 [6]: 3; inhibition (INH) [8]: Active; inhibition (INH) [9]: Active; inhibition (INH) [10]: Active
2 | FC(F)(F)c1ccc(Nc2nc(-c3ccncc3)nc3ccccc23)cc1 | 152 | – | 0.488 | – | – | – | 166 | 80 to 110 | 117 | 240 | Ki [15]: 27 µM
3 | COc1ccc(Nc2nc(-c3ccncc3)nc3ccccc23)cc1 | 137 | – | 0.742 | – | 0.07 | – | – | 80 to 110 | – | – | inhibition at 1 h, 10 µM [16]: 25%
4 | N#Cc1cccc(Nc2nc(-c3cccnc3)nc3ccccc23)c1 | 151 | Non-Toxic | 0.108 | inactive | 0.35 | Active | 90.7 | 80 to 110 | 75.3 | 697 | –
5 | Cc1cc(Nc2ccc(O)c([N+](=O)[O-])c2)nc(-c2ccccc2)n1 | 154 | Non-Toxic | 0.0988 | inactive | 1.8 | Active | 57.5 | 80 to 110 | 49 | 496 | inhibition at 1 h, 10 µM [16]: 25%
6 | COc1cccc(Nc2nc(-c3ccncc3)nc3ccccc23)c1 | 132 | – | 0.558 | – | 0.042 | – | – | 80 to 110 | – | – | inhibition (INH) [17]: Active; IC50 [18]: 5.43 µM; inhibition at 1 h, 10 µM [19]: > 25%; inhibition (INH) [20]: Active; inhibition (INH) [21]: Active
7 | FC(F)(F)c1cccc(Nc2nc(-c3ccncc3)nc3ccccc23)c1 | – | – | 0.216 | – | – | – | 12.3 | 80 to 110 | 12.6 | 58.3 | inhibition (INH) [22]: Active; Emax at 0.5 µM [23]: 155%; Emax at 35 µM [24]: 25%; Ki [15]: 28 µM
